# Sampled rows, rich in hits. Any-hit rate of the full collection: about 5.6%.
# XBP1 UPR activ: activators of adaptive arm of unfolded protein response (XBP1) | CHO-XBP1 luciferase reporter, IRE1-XBP1 UPR activation, luminescence; percent of tunicamycin response, DMSO as zero | activation, % at 20 µM | hit rate 0.33% among 330,000;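 active means versus positive control, 20 µM dose yields 30% or more activation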;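 further: 100% = tunicamycin at 10 µg/mL and 0% = DMSO only wells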
#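 assay system = CHO-XBP1 luciferase reporter cells | amount = 1000 cells/well | buffer or medium = F12 plus 10% FBS | compound dosing = single point, 20 µM final compound, 1% DMSO | incubation = 16-18 h cell attachment at 37 °C, then 6 h compound exposure | detection = Steady-Glo luminescence read | controls = tunicamycin 10 µg/mL and vehicle-only wells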
# aDG glyco up: increases alpha dystroglycan glycosylation | hit rate 0.22% among 360,000 | AID 624168 | activation, % at 10 µM | Pro5-aDG cells, alpha-DG glycosylation AlphaScreen (IIH6); 0% Pro5, 100% B10-LARGE cell signal;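 active means activation of at least 8% versus controls, or a plate z-score of at least 8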;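 further: Pro5 are CHO cells carrying HIG-tagged alpha-DG that lacks glycosylation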
# MPTP inh: blocks calcium-induced mitochondrial swelling. isolated mouse mitochondria, Ca2+ swelling absorbance, 30 min. inhibition, % at 10 µM. hit rate 1.4% among 360,000. AID 602449;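 active means inhibition of 50% or more, scaled per plate between neutral and stimulator controls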;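 further: 0% = DMSO wells given calcium and 100% = 1 mM EGTA wells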
# NR3A LBD binder: modulators (binders) of human NR3A ligand-binding domain. NR3A LBD differential scanning fluorimetry, Tm shift; 0% = protein alone, 100% = glycine-bound protein. Tm shift relative to glycine control, % at 25 µM. hit rate 2.5% among 340,000;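 active means melting temperature shift of at least 10% of the positive control shift, at one fixed dose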
# CHOP inh: CHOP inhibition in unfolded protein response; CHO-K1 CHOP-promoter luciferase, tunicamycin-induced, 15-18 h; inhibition, % at 10 µM; hit rate 3.8% among 220,000;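 active means compounds that reduced the stress-induced luciferase reporter signal by more than about 70% of percent inhibition, limit read from the data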;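 further: 0% = tunicamycin plus vehicle and 100% = wells without tunicamycin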
# UPR CHOP act: apoptotic UPR (CHOP) activation; CHO-CHOP luciferase reporter, luminescence; percent of tunicamycin response over DMSO baseline; activation, % at 10 µM; hit rate 0.34% among 330,000;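 active means at 10 µM dose, activation of 40% or more, normalized to positive control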;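 further: 100% = tunicamycin at 10 µg/mL and 0% = DMSO alone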
#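 Test system: CHO-CHOP cells, stable luciferase reporter of PERK-eIF2a-CHOP signalling | Quantity: 500 CHO-CHOP cells per well | Buffer or medium: F12 plus 10% serum | Compound dosing: 10 µM single point, 0.5% DMSO | Schedule: 6 h compound treatment, 37 °C | Signal: Luciferase luminescence | Control set: Tunicamycin high control, DMSO low control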
# Active calls of the source: *; · = no result shown.
SMILES,XBP1 UPR activ,aDG glyco up,MPTP inh,NR3A LBD binder,CHOP inh,UPR CHOP act
CCOC(=O)c1cccc2c1-c1ccccc1/C2=N/O,9.6,0.1,5.0,-13.9,81.6*,-0.1
Fc1ccc2nc(Nc3nc4cc5c(cc4s3)OCO5)sc2c1,4.2,0.3,7.4,30.6*,-29.7,8.5
N#Cc1ccsc1NC(=O)COC(=O)CCCSc1nc2ccccc2s1,-1.7,0.2,-3.6,-3.6,72.8*,-1.1
CN(CCc1ccccc1)C(c1ccnc2ccccc12)c1nnnn1-c1ccc2c(c1)OCCO2 (stereo not given),·,-0.1,-1.5,·,·,·
COc1cc2cc(NC(C)=O)cc(NCc3ccccc3)c2cc1OC,-4.9,-0.1,0.1,11.9*,·,1.2
O=C(O)c1cc(N/N=C/c2ccc(-c3ccccc3)cc2)ccc1Cl,·,-0.1,3.7,-2.7,·,·
Cn1nc(-c2ccc(N3CCN(CCO)CC3)c([N+](=O)[O-])c2)c2ccccc2c1=O,2.5,-0.1,1.5,2.1,9.6,-1.7
Nc1nonc1-n1nnc(C(=O)N/N=C/c2cc(Br)cs2)c1-c1ccccc1,-4.4,0.2,0.1,14.8*,·,1.6
Cc1cc(C)c(C)c(N=Nc2nc3ccccc3n2C)c1C,-0.9,0.3,1.4,19.0*,52.4,-2.1
CC(C)n1nc(C(=O)Nc2cccc(S(=O)(=O)N3CCOCC3)c2)c2ccccc2c1=O,1.6,-0.4,0.5,2.2,·,-2.3
Cc1[nH]n(-c2ccccc2)c(=O)c1/C=N/Nc1nncc(-c2ccccc2)n1,0.8,0.3,3.4,-23.4,77.1*,5.1
O=C(NCC(=O)N(c1ccccc1)C(C(=O)NC1CCCCC1)c1cccnc1)c1cccs1 (stereo not given),-1.0,0.3,2.2,-1.5,85.6*,-1.7
S=C(N/N=C/c1ccc(Cl)c(Cl)c1)Nc1ccccc1Cl,22.1,-0.2,10.0,37.9*,54.6,7.4
N#Cc1ccccc1CCN1C(=O)c2ccccc2C1=O,-1.9,0.0,0.4,-1.2,·,4.0
CCc1ccn2cc(-c3cc(-c4ccccc4)no3)nc2c1,-8.9,0.8,1.1,-6.9,77.2*,-8.8
Nc1nc2c(nc(SCc3ccccc3Br)n2C2OC(CO)C(O)C2O)c(=O)[nH]1 (stereo not given),-2.7,-0.5,0.6,-2.0,21.6,2.0
Cc1cccc(NC(=O)C2CCCCN2S(=O)(=O)c2ccccc2)c1C (stereo not given),-1.8,0.2,-1.2,-1.1,·,-1.3
Cc1cc(Br)c(OCc2ccc(C(=O)N/N=C3\CC4CC=CC34)cc2)c(Br)c1 (stereo not given),-4.3,-0.4,2.7,12.2*,-4.5,-0.8
Cc1ccc(/C=C2\Sc3ccccc3C2=O)s1,3.6,0.0,0.6,4.3,70.4*,3.1
C=CCc1cccc2cc(C(=O)Nc3ccc(F)cc3)c(=O)oc12,2.3,0.1,2.5,2.4,-21.1,5.7
O=S(=O)(Nc1ccccn1)c1cccc(S(=O)(=O)c2ccc(Br)cc2)c1,-0.1,0.0,0.6,13.5*,3.2,-1.7
COC(=O)Oc1c(Br)c(=O)oc2ccccc12,-0.4,0.1,0.6,0.6,85.3*,0.4
Cc1cccc(NC(=O)N2CCCCCC2)c1,-0.6,0.0,-0.1,-4.0,·,5.5
O=C1CC(Cc2ccc(Br)cc2)C(=O)N1c1ccccc1 (stereo not given),-5.5,-0.1,1.0,0.2,·,-1.0
O=C(CN1C(=O)NC2(CCCC2)C1=O)Nc1ccc(Cl)c(C(F)(F)F)c1,1.8,0.0,-0.9,-8.1,·,2.0
SMILES,XBP1 UPR activ,aDG glyco up,MPTP inh,NR3A LBD binder,CHOP inh,UPR CHOP act
CC(c1ccco1)N(C(=O)c1cccc(S(=O)(=O)N(C)C)c1)c1ccccn1 (stereo not given),3.4,-0.1,-0.4,0.5,·,1.8
C/C(=N/OCO/N=C(\C)c1ccccc1)c1ccccc1,-1.5,-0.3,0.5,11.3*,58.8,1.0
Clc1ccc(/C=N/Nc2ncnc3ccccc23)cc1Cl,6.9,0.8,5.5,16.7*,86.0*,1.4
CNC(=O)C1CCN(S(=O)(=O)c2c(C)noc2/C=C/c2ccc(C)cc2)CC1,2.0,-0.2,0.4,79.3*,·,1.3
CCOc1ccc(NC(=O)CSc2nc(C3CC3)nc3ccccc23)cc1,0.8,0.3,-2.9,-2.1,95.8*,-0.3
O=c1c(Cc2ccc(F)cc2)c(O)ccn1Cc1ccc(Cl)cc1Cl,-2.6,0.2,6.4,-15.7,82.9*,0.3
CCn1c(CNC(=O)c2ccc(F)cc2)cc2ccccc21,-3.2,-0.1,1.1,-1.4,·,1.4
Cc1ccc(/C=N/c2sc3c(c2C#N)CCCCC3)o1,-6.9,-0.5,1.0,-1.7,77.3*,-1.2
CCC(C)c1ccc(NC(=S)NC2CCN(Cc3ccccc3)CC2)cc1 (stereo not given),-2.2,1.0,17.6,-5.9,86.8*,0.4
COc1ccc(Cc2ccccc2C(=O)O)cc1,·,0.1,0.4,-0.2,·,·
NC(c1csc(Nc2ccc(C(=O)c3ccccc3)cc2)n1)c1ccccc1Cl (stereo not given),·,1.7,4.7,·,·,·
O=[N+]([O-])c1cc(S(=O)(=O)C(F)(F)F)ccc1N1CCN(c2ccccc2)CC1,-0.6,-0.1,4.4,-3.4,32.6,2.0
Cc1cc(C)cc(CN2C(=O)NC3(CCCCCC3)C2=O)c1,-1.7,0.1,0.0,0.1,·,-0.5
Cn1c(C(=O)NCc2ccco2)cc2c(=O)[nH]c3ccccc3c21,3.4,-0.3,-0.2,23.9*,48.4,1.9
O=C1CC(c2ccccc2)CC(=O)C1Sc1ccc(Cl)cc1 (stereo not given),-2.5,0.1,2.4,14.8*,-1.6,1.1
O=C(CSc1nc2c(c(=O)n1-c1ccc(Cl)cc1)SCC2)Nc1nccs1,·,0.0,-1.3,15.2*,35.4,·
O=C(NN1C(=O)C2C(c3ccccc3)C=CC(c3ccccc3)C2C1=O)c1cccc(Br)c1 (stereo not given),-0.1,0.0,6.2,20.0*,61.0,-0.6
Oc1c(C=Nc2cccc3cccnc23)sc2ccccc12,38.9*,·,·,·,-48.1,58.6*
O=C(NCc1cccc(C(F)(F)F)c1)c1csc([C@@H]2O[C@H](CO)[C@H](O)[C@H](O)[C@H]2O)n1,·,-0.2,-0.1,·,·,·
O=C(N/N=C\c1ccccc1)c1ccccc1-n1cccc1,1.3,-0.5,0.3,0.6,22.3,0.5
CCN(Cc1ccccc1)S(=O)(=O)c1ccc(S(=O)(=O)N(Cc2cccc(OC)c2)CC2CCCO2)cc1 (stereo not given),0.3,0.0,-0.5,1.9,7.9,-2.5
O=C(NCCc1ccncc1)Nc1ccc(Cl)cc1,-0.7,0.2,0.3,-3.6,5.2,0.8
O=C(C[C@@H]1C[C@@H]2c3cc(NC(=O)C4CCOCC4)ccc3O[C@@H]2[C@H](CO)O1)NCc1ccccn1,·,-0.1,-0.6,·,·,·
